Assay results: ChEMBL document CHEMBL4825688, “Synthesis, biological evaluation and molecular modeling of benzofuran piperidine derivatives as Aβ antiaggregant” (Eur J Med Chem, 2021)
The source made the active and inactive calls. No cut-off for these calls is given here.

Legend:
[1] = Cytotoxicity against human SH-SY5Y cells assessed as cell viability at 10 uM measured after 48 hrs by MTT assay relative to control
SH-SY5Y [2] = assay: Neuroprotective activity against amyloid beta (25 to 35)-induced cell damage in human SH-SY5Y cells assessed as neuronal viability at 10 uM measured after 24 hrs in presence of amyloid beta (25 to 35) by MTT assay (reference value: 68.66 +/- 0.11 %); format: functional
[3] = molecular target: T1, Amyloid-beta precursor protein (Homo sapiens, UniProt P05067); assay: Inhibition of human amyloid beta (25 to 35) self-induced aggregation at 100 uM after 48 hrs by thioflavin-T fluorescence relative to control
Procedure, shortened: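 Aβ25-35 (10 μM, DMSO stock diluted) incubated with test compound (100 μM) in 0.05 M potassium phosphate buffer (pH 7.4) containing 0.01 M NaCl, 37 °C, 48 h; then ThT (200 μM) in 50 mM glycine-NaOH (pH 8.0) added and fluorescence read. Mean ± SD of three experiments.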

[4] = Antioxidant activity assessed as DPPH radical scavenging activity at 50 uM incubated for 1 hrs under light restrictive condition by UV-microplate reader assay relative to control; format: functional
Procedure, shortened: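 DPPH stock 56 mM and compound stock 500 mM in anhydrous methanol; compound at 50 µM final with DPPH in methanol. Absorbance read at 517 nm after 30 s shaking, then again after 1 h at room temperature in the dark. Scavenging % = (A control − A sample)/A control ×100.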

SH-SY5Y [5] = assay: Neuroprotective activity against amyloid beta (25 to 35)-induced cell damage assessed as cell viability in human SH-SY5Y cells by measuring ATP at 10 uM measured after 24 hrs in presence of amyloid beta (25 to 35) by CellTiter-Glo luminescent cell viability assay (reference value: 90.95 +/- 0.82 %); format: functional
Acetylcholinesterase = Acetylcholinesterase (Homo sapiens, UniProt P22303); assay: Inhibition of recombinant human AChE using acetylthiocholine iodide as substrate measured after 7 mins by Ellman's method
Cholinesterase = Cholinesterase (Homo sapiens, UniProt P06276); assay: Inhibition of recombinant human BuChe using S-butyrylthiocholine iodide as substrate measured after 7 mins by Ellman's method
SH-SY5Y [6] = assay: Neuroprotective activity against amyloid beta (25 to 35)-induced cell damage in human SH-SY5Y cells assessed as LDH release at 10 uM measured after 24 hrs in presence of amyloid beta (25 to 35) by LDH assay (reference value: 364.06 +/- 2.15 %); format: functional
Homo sapiens = species: Homo sapiens; assay: Selectivity index, ratio of IC50 for human BuChE to IC50 for human AChE
SH-SY5Y [7] = assay: Neuroprotective activity against amyloid beta (25 to 35)-induced cell damage in human SH-SY5Y cells assessed as late apoptotic cell at 10 uM by annexin-V and propidium iodide staining based flow cytometry analysis assay (reference value: 0.890 %); format: functional
Procedure, shortened: (§1)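 SH-SY5Y cells exposed to Aβ25-35 (10 µM) ± compounds (10 µM), then trypsinized, washed with PBS and pelleted at 1000 rpm for 3 min. Cells were stained with FITC-Annexin V and PI in binding buffer for 15 min at room temperature and analyzed by flow cytometry (10,000 events). Mean ± SD of three experiments.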

SH-SY5Y [8] = assay: Neuroprotective activity against amyloid beta (25 to 35)-induced cell damage in human SH-SY5Y cells assessed as necrotic cell at 10 uM by annexin-V and propidium iodide staining based flow cytometry analysis assay (reference value: 0 %); format: functional; procedure, shortened: as §1
SH-SY5Y [9] = assay: Neuroprotective activity against amyloid beta (25 to 35)-induced oxidative stress in human SH-SY5Y cells assessed as decrease in intracellular ROS production at 10 uM incubated with amyloid beta (25 to 35) for 24 hrs by DCFH-DA staining-based flow cytometric analysis; format: functional, cell-based
Procedure, shortened: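 SH-SY5Y (1×10⁶ cells/well) grown 24 h, then exposed to unaggregated Aβ25-35 (10 µM) ± compounds (10 µM) for 24 h at 37 °C. After three PBS washes, cells were loaded with DCFH-DA (10 µM) for 30 min, rinsed, pelleted at 1500 rpm for 5 min, resuspended in PBS and analyzed by flow cytometry (10,000 events). Mean ± SD of three experiments.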

[10] = molecular target: T1, Amyloid-beta precursor protein; assay: Inhibition of amyloid beta(25 to 35) (unknown origin) binding to human SH-SY5Y cell plasma membrane at 10 uM measured after 20 mins by UV-vis microplate reader assay; format: cell membranes
Procedure, shortened: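 SH-SY5Y cells seeded 24 h, then fresh medium with Aβ25-35 (10 µM) ± compounds (10 µM) for 30, 60 and 120 min. After two PBS washes, bound peptide was stained with Congo red in PBS for 20 min and read at 540 nm. Values are % of untreated cells (100%).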

SH-SY5Y [11] = assay: Neuroprotective activity against amyloid beta (25 to 35)-induced cell damage in human SH-SY5Y cells assessed as early apoptotic cell at 10 uM by annexin-V and propidium iodide staining based flow cytometry analysis assay (reference value: 10.9 %); format: functional; procedure, shortened: as §1
SH-SY5Y [12] = assay: Neuroprotective activity against amyloid beta (25 to 35)-induced cell damage in human SH-SY5Y cells assessed as viable at 10 uM by annexin-V and propidium iodide staining based flow cytometry analysis assay (reference value: 88.2 %); format: functional; procedure, shortened: as §1
SH-SY5Y [13] = assay: Neuroprotective activity against amyloid beta (25 to 35)-induced cell damage in human SH-SY5Y cells assessed as increase in neuronal viability measured after 24 hrs in presence of amyloid beta (25 to 35) by MTT assay; format: functional, cell-based; conditions: dose 1-10 µM

T1 sequence (P05067 whole entry): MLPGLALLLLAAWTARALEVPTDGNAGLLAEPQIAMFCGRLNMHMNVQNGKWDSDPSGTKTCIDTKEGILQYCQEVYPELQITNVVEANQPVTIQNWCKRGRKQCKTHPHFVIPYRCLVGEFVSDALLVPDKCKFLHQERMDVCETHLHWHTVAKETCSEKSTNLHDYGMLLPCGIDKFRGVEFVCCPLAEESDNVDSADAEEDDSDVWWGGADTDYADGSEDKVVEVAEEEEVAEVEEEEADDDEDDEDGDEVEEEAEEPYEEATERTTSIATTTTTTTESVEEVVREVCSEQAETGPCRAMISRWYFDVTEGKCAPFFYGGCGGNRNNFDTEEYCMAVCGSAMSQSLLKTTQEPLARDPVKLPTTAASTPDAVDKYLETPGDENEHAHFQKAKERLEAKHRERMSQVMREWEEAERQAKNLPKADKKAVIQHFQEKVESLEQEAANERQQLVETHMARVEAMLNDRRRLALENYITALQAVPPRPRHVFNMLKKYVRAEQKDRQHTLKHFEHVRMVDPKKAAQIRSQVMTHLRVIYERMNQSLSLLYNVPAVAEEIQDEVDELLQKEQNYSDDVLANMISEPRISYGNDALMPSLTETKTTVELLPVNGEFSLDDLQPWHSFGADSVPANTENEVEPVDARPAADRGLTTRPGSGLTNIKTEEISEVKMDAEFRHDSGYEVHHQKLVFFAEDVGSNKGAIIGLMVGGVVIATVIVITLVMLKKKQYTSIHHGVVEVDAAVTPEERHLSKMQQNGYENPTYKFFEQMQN
Sequence of Acetylcholinesterase (P22303 whole entry): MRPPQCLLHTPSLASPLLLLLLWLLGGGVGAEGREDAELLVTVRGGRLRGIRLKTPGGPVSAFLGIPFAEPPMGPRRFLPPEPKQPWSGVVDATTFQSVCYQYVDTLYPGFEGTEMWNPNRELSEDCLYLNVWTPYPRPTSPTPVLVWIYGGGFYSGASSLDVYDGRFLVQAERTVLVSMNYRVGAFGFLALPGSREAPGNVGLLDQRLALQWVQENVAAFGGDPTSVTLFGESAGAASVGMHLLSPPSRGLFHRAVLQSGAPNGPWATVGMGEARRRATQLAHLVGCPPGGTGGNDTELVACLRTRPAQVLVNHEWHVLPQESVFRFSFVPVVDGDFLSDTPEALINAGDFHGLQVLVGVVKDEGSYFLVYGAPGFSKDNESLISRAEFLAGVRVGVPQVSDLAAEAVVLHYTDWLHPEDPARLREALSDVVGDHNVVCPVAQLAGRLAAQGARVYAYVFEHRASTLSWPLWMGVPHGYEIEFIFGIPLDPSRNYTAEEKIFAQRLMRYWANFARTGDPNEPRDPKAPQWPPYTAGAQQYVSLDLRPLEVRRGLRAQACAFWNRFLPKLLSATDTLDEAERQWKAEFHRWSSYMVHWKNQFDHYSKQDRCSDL
Sequence of Cholinesterase (P06276 whole entry): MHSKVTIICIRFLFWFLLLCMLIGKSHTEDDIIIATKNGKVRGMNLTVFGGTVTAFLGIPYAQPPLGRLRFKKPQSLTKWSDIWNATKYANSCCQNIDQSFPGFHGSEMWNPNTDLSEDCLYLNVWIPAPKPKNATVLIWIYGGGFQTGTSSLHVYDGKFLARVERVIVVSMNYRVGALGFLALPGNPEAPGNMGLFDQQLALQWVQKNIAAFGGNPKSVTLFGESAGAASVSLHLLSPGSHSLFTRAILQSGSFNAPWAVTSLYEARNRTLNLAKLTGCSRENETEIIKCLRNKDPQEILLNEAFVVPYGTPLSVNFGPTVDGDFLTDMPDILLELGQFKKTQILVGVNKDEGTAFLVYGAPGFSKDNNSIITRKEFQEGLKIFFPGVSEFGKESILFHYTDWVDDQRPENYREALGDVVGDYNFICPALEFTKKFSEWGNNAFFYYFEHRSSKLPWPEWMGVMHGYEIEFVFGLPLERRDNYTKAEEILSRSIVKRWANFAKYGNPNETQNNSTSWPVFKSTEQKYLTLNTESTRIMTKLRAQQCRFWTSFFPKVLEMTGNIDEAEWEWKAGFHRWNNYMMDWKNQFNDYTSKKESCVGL

Structure (SMILES) | viability at 48 h, 10 µM ([1]; SH-SY5Y cells) [%] | Activity (SH-SY5Y [2]) [%] | inhibition [3] [%] | Activity [4] [%] | IC50 (Acetylcholinesterase) [µM] | IC50 (Cholinesterase) [µM] | Selectivity Index (Homo sapiens) | further results
COc1cc(/C=C/C(=O)CC(=O)/C=C/c2ccc(O)c(OC)c2)ccc1O [CURCUMIN] | 60 | 45.95 | – | – | – | – | – | –
COc1ccc(C(=O)c2c(C3CCN(Cc4ccccc4)CC3)oc3ccccc23)cc1 | 107 | 75.17 | 47.4 | 17.6 | 48.3 | 52.1 | 1.07 | Activity (SH-SY5Y [5]): 100.79%; Activity (SH-SY5Y [6]): 285%
COc1ccc(OC)c(CN2CCC(c3oc4ccccc4c3C(=O)c3ccc(OC)c(OC)c3)CC2)c1 | – | – | 37.4 | – | 55.4 | 66.3 | 1.19 | –
COc1ccc(CN2CCC(c3oc4ccccc4c3C(=O)c3ccc(OC)c(OC)c3)CC2)cc1OC | – | – | 54.4 | – | 68 | 62.2 | 0.9 | –
COc1ccc(OC)c(CN2CCC(c3cc4ccccc4o3)CC2)c1 | 102 | 79.09 | 51.8 | 11.9 | 23.9 | 35.5 | 0.04 | Activity (SH-SY5Y [5]): 102.53%; Activity (SH-SY5Y [6]): 324.83%
Oc1ccc(/C=C/c2cc(O)cc(O)c2)cc1 | – | – | – | 45.7 | – | – | – | –
Oc1ccc(CN2CCC(c3cc4ccccc4o3)CC2)cc1 | 96.4 | – | 48.3 | 12.2 | 34.9 | 64.6 | 1.8 | –
O=C(c1ccccc1)c1c(C2CCN(Cc3ccccc3)CC2)oc2ccccc12 | 107 | 76.06 | 61.9 | 21.6 | 41.3 | > 100 | – | Activity (SH-SY5Y [7]): 0.65%; Activity (SH-SY5Y [8]): 0.52%; Activity (SH-SY5Y [9]): Active; inhibition (INH) [10]: Active; Activity (SH-SY5Y [11]): 0.77%; Activity (SH-SY5Y [5]): 95.49%; Activity (SH-SY5Y [6]): 316.05%; Activity (SH-SY5Y [12]): 98.1%
COc1ccc(CN2CCC(c3cc4ccccc4o3)CC2)cc1 | – | – | 8.04 | – | 92.8 | > 100 | – | –
Clc1ccc(CN2CCC(c3cc4ccccc4o3)CC2)cc1 | – | – | 24.4 | – | 98.5 | > 100 | – | –
Cc1c(C)c2c(c(C)c1O)CCC(C)(C(=O)O)O2 (stereo unspecified) | – | – | – | 55.5 | – | – | – | –
c1ccc2oc(C3CCNCC3)cc2c1 | – | – | 45.5 | – | 61.2 | 64.4 | 1 | –
COc1cc2c(cc1OC)C(=O)C(CC1CCN(Cc3ccccc3)CC1)C2 (stereo unspecified) [DONEPEZIL] | – | 60.82 | – | – | – | – | – | viability at 48 h, 10 µM ([1]; sh-sy5y): 101%
CCc1ccc(CN2CCC(c3cc4ccccc4o3)CC2)cc1 | – | – | 19.9 | – | 64.2 | > 100 | – | –
COc1ccc(CN2CCC(c3cc4ccccc4o3)CC2)cc1OC | – | – | 14.7 | – | 52.8 | 64.6 | 1.2 | –
COc1ccc(CN2CCC(c3oc4ccccc4c3C(=O)c3ccccc3)CC2)cc1 | – | – | 42.2 | – | 97.1 | 62.6 | 0.6 | –
c1ccc(CN2CCC(c3cc4ccccc4o3)CC2)cc1 | 105 | 88.91 | 55.4 | 18.2 | 5.07 | 54.3 | 10.8 | Activity (SH-SY5Y [7]): 0.55%; Activity (SH-SY5Y [8]): 0.03%; Activity (SH-SY5Y [9]): Active; inhibition (INH) [10]: Active; Activity (SH-SY5Y [11]): 1.08%; Activity (SH-SY5Y [13]): Dose-Dependent Effect; Activity (SH-SY5Y [5]): 101.59%; Activity (SH-SY5Y [6]): 294.64%; Activity (SH-SY5Y [12]): 97.5%
COc1cc(/C=C/C(=O)O)ccc1O | – | – | – | 50 | – | – | – | –
COc1ccc(C(=O)c2c(C3CCN(Cc4cc(OC)ccc4OC)CC3)oc3ccccc23)cc1 | – | – | 46 | – | 61 | 61.7 | 1.01 | –
COc1ccc(CN2CCC(c3oc4ccccc4c3C(=O)c3ccc(OC)cc3)CC2)cc1 | – | – | 45 | – | 59.7 | 59.7 | 0.99 | –
Fc1ccc(CN2CCC(c3cc4ccccc4o3)CC2)cc1 | 101 | 80.8 | 57.7 | 10.8 | 21.3 | 55.8 | 2.6 | Activity (SH-SY5Y [7]): 0.05%; Activity (SH-SY5Y [8]): 1.58%; Activity (SH-SY5Y [9]): Active; inhibition (INH) [10]: Active; Activity (SH-SY5Y [11]): 1.2%; Activity (SH-SY5Y [13]): Dose-Dependent Effect; Activity (SH-SY5Y [5]): 104.56%; Activity (SH-SY5Y [6]): 287.37%; Activity (SH-SY5Y [12]): 98.2%
COc1ccc(OC)c(CN2CCC(c3oc4ccccc4c3C(=O)c3ccccc3)CC2)c1 | – | – | 39.4 | – | 58.2 | 33.5 | 0.45 | –
COc1ccc(CN2CCC(c3oc4ccccc4c3C(=O)c3ccccc3)CC2)cc1OC | – | – | 42.9 | – | 45.3 | > 100 | – | –
